Source: ChEMBL document CHEMBL1811814, “Synthesis and evaluation of indole, pyrazole, chromone and pyrimidine based conjugates for tumor growth inhibitory activities--development of highly efficacious cytotoxic agents” (Eur J Med Chem, 2010)

Columns and labels:
Type in all cases: functional
Design in all cases: scale not given: the % may be the effect or the level left
OVCAR-4 = assay: Growth inhibition of human OVCAR4 cells assessed tumor cell growth at 10^-5 M
Method in brief: (§1)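 NCI 60-human-tumor-cell-line panel screen. Each compound was tested at a single concentration of 10^-5 M, and percent growth of tumor cells was recorded for each cell line. Growth inhibition was expressed from these percent-growth values.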

NCI-H460 = assay: Growth inhibition of human NCI-H460 cells assessed tumor cell growth at 10^-5 M; method in brief: as §1
BT-549 = assay: Growth inhibition of human BT549 cells assessed tumor cell growth at 10^-5 M; method in brief: as §1
EKVX = assay: Growth inhibition of human EKVX cells assessed tumor cell growth at 10^-5 M; method in brief: as §1
UACC-257 = assay: Growth inhibition of human UACC257 cells assessed tumor cell growth at 10^-5 M
Method in brief: (§2)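 Single-dose screen at 10^-5 M across the 60 human tumor cell line panel, run to NCI standards. The value is the percent growth of each cell line in the presence of compound. Compounds active at this dose moved on to five-concentration testing (10^-4 to 10^-8 M).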

SNB-75 = assay: Growth inhibition of human SNB75 cells assessed tumor cell growth at 10^-5 M; method in brief: as §2
RXF 393 = assay: Growth inhibition of human RXF393 cells assessed tumor cell growth at 10^-5 M; method in brief: as §1
HCC 2998 = assay: Growth inhibition of human HCC2998 cells assessed tumor cell growth at 10^-5 M; method in brief: as §1
HL-60(TB) = assay: Growth inhibition of human HL-60(TB) cells assessed tumor cell growth at 10^-5 M
Method in brief: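 HL-60(TB), part of the 60-line panel, tested at a single concentration of 10^-5 M. The read-out is percent tumor cell growth relative to untreated growth.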

OVCAR-5 = assay: Growth inhibition of human OVCAR5 cells assessed tumor cell growth at 10^-5 M; method in brief: as §1
SK-MEL-5 = assay: Growth inhibition of human SK-MEL-5 cells assessed tumor cell growth at 10^-5 M; method in brief: as §1
DU-145 = assay: Growth inhibition of human DU145 cells assessed tumor cell growth at 10^-5 M; method in brief: as §1
NCI-H23 = assay: Growth inhibition of human NCI-H23 cells assessed tumor cell growth at 10^-5 M; method in brief: as §1
SF-539 = assay: Growth inhibition of human SF539 cells assessed tumor cell growth at 10^-5 M; method in brief: as §1
CAKI-1 = assay: Growth inhibition of human Caki1 cells assessed tumor cell growth at 10^-5 M; method in brief: as §1
SF-295 = assay: Growth inhibition of human SF295 cells assessed tumor cell growth at 10^-5 M; method in brief: as §1
K562 = assay: Growth inhibition of human K562 cells assessed tumor cell growth at 10^-5 M; method in brief: as §1
MOLT-4 = assay: Growth inhibition of human MOLT4 cells assessed tumor cell growth at 10^-5 M; method in brief: as §1
MDA-MB-468 = assay: Growth inhibition of human MDA-MB-468 cells assessed tumor cell growth at 10^-5 M; method in brief: as §1
MDA-MB-435 = assay: Growth inhibition of human MDA-MB-435 cells assessed tumor cell growth at 10^-5 M; method in brief: as §1
OVCAR-3 = assay: Growth inhibition of human OVCAR3 cells assessed tumor cell growth at 10^-5 M; method in brief: as §1
[1] = Growth inhibition of human […] cells assessed tumor cell growth at 10^-5 M; method in brief: as §1
HOP-92 = assay: Growth inhibition of human HOP92 cells assessed tumor cell growth at 10^-5 M; method in brief: as §1
Malme-3M = assay: Growth inhibition of human MALME-3M cells assessed tumor cell growth at 10^-5 M; method in brief: as §1
[2] = Growth inhibition of human Hs 578T cells assessed tumor cell growth at 10^-5 M; method in brief: as §1
A498 = assay: Growth inhibition of human A498 cells assessed tumor cell growth at 10^-5 M; method in brief: as §1
NCI-H226 = assay: Growth inhibition of human NCI-H226 cells assessed tumor cell growth at 10^-5 M; method in brief: as §1
SR = assay: Growth inhibition of human SR cells assessed tumor cell growth at 10^-5 M; method in brief: as §2
MCF7 = assay: Growth inhibition of human MCF7 cells assessed tumor cell growth at 10^-5 M; method in brief: as §1
KM12 = assay: Growth inhibition of human KM12 cells assessed tumor cell growth at 10^-5 M; method in brief: as §1
SK-MEL-28 = assay: Growth inhibition of human SK-MEL-28 cells assessed tumor cell growth at 10^-5 M; method in brief: as §1
PC-3 = assay: Growth inhibition of human PC3 cells assessed tumor cell growth at 10^-5 M; method in brief: as §1
T47D = assay: Growth inhibition of human T47D cells assessed tumor cell growth at 10^-5 M; method in brief: as §2
SK-MEL-2 = assay: Growth inhibition of human SK-MEL-2 cells assessed tumor cell growth at 10^-5 M; method in brief: as §1
NCI-H322M = assay: Growth inhibition of human NCI-H322M cells assessed tumor cell growth at 10^-5 M; method in brief: as §1
SW-620 = assay: Growth inhibition of human SW620 cells assessed tumor cell growth at 10^-5 M; method in brief: as §2
U-251 = assay: Growth inhibition of human U251 cells assessed tumor cell growth at 10^-5 M; method in brief: as §2
COLO 205 = assay: Growth inhibition of human COLO205 cells assessed tumor cell growth at 10^-5 M; method in brief: as §1
UO-31 = assay: Growth inhibition of human UO31 cells assessed tumor cell growth at 10^-5 M; method in brief: as §2
SF-268 = assay: Growth inhibition of human SF268 cells assessed tumor cell growth at 10^-5 M; method in brief: as §1
NCI/ADR-RES = assay: Growth inhibition of human NCI/ADR-RES cells assessed tumor cell growth at 10^-5 M; method in brief: as §1
MDA-MB-231 = assay: Growth inhibition of human MDA-MB-231 cells assessed tumor cell growth at 10^-5 M; method in brief: as §1
UACC-62 = assay: Growth inhibition of human UACC62 cells assessed tumor cell growth at 10^-5 M; method in brief: as §2
SN12C = assay: Growth inhibition of human SN12C cells assessed tumor cell growth at 10^-5 M; method in brief: as §1
HT-29 = assay: Growth inhibition of human HT-29 cells assessed tumor cell growth at 10^-5 M; method in brief: as §1
ACHN = assay: Growth inhibition of human ACHN cells assessed tumor cell growth at 10^-5 M; method in brief: as §1
HCT-15 = assay: Growth inhibition of human HCT15 cells assessed tumor cell growth at 10^-5 M; method in brief: as §1
HOP-62 = assay: Growth inhibition of human HOP62 cells assessed tumor cell growth at 10^-5 M; method in brief: as §1
OVCAR-8 = assay: Growth inhibition of human OVCAR8 cells assessed tumor cell growth at 10^-5 M; method in brief: as §1
SNB-19 = assay: Growth inhibition of human SNB19 cells assessed tumor cell growth at 10^-5 M; method in brief: as §2
TK-10 = assay: Growth inhibition of human TK10 cells assessed tumor cell growth at 10^-5 M; method in brief: as §2
IGROV-1 = assay: Growth inhibition of human IGROV1 cells assessed tumor cell growth at 10^-5 M; method in brief: as §1
SK-OV-3 = assay: Growth inhibition of human SKOV3 cells assessed tumor cell growth at 10^-5 M; method in brief: as §1
CCRF-CEM = assay: Growth inhibition of human CCRF-CEM cells assessed tumor cell growth at 10^-5 M; method in brief: as §1
M14 = assay: Growth inhibition of human M14 cells assessed tumor cell growth at 10^-5 M; method in brief: as §1
HCT-116 = assay: Growth inhibition of human HCT116 cells assessed tumor cell growth at 10^-5 M; method in brief: as §1
786-0 = assay: Growth inhibition of human 786-0 cells assessed tumor cell growth at 10^-5 M; method in brief: as §1
LOX IMVI = assay: Growth inhibition of human LOXIMVI cells assessed tumor cell growth at 10^-5 M; method in brief: as §1
NCI-H522 = assay: Growth inhibition of human NCI-H522 cells assessed tumor cell growth at 10^-5 M; method in brief: as §1
A549 = assay: Growth inhibition of human A549 cells assessed tumor cell growth at 10^-5 M; method in brief: as §1

SMILES: CC1=NN(c2cccc(Cl)c2)C(=O)/C1=C\c1cn(C(=O)c2ccc(Cl)cc2)c2ccccc12
- Activity (OVCAR-4): 99.58%
- Activity (NCI-H460): 109.18%
- Activity (BT-549): 95.84%
- Activity (EKVX): 79.35%
- Activity (UACC-257): 105.58%
- Activity (SNB-75): 80.97%
- Activity (RXF 393): 94.47%
- Activity (HCC 2998): 108.88%
- Activity (HL-60(TB)): 117.42%
- Activity (OVCAR-5): 97.61%
- Activity (SK-MEL-5): 90.74%
- Activity (DU-145): 104.66%
- Activity (NCI-H23): 91.24%
- Activity (SF-539): 97.75%
- Activity (CAKI-1): 92.37%
- Activity (SF-295): 102.34%
- Activity (K562): 107.93%
- Activity (MOLT-4): 99.47%
- Activity (MDA-MB-468): 103.55%
- Activity (MDA-MB-435): 120.68%
- Activity (OVCAR-3): 97.57%
- Activity [1]: 97.03%
- Activity (HOP-92): 99.69%
- Activity (Malme-3M): 101.23%
- Activity [2]: 92.29%
- Activity (A498): 123.09%
- Activity (NCI-H226): 86.8%
- Activity (SR): 96.12%
- Activity (MCF7): 87.82%
- Activity (KM12): 93.09%
- Activity (SK-MEL-28): 112.94%
- Activity (PC-3): 95.29%
- Activity (T47D): 79.84%
- Activity (SK-MEL-2): 105.09%
- Activity (NCI-H322M): 109.45%
- Activity (SW-620): 99.26%
- Activity (U-251): 94.02%
- Activity (COLO 205): 113.51%
- Activity (UO-31): 76.43%
- Activity (SF-268): 98.24%
- Activity (NCI/ADR-RES): 107.61%
- Activity (MDA-MB-231): 87.79%
- Activity (UACC-62): 90.62%
- Activity (SN12C): 92.22%
- Activity (HT-29): 101.17%
- Activity (ACHN): 88.25%
- Activity (HCT-15): 91.41%
- Activity (HOP-62): 94.61%
- Activity (OVCAR-8): 98.63%
- Activity (SNB-19): 99.84%
- Activity (TK-10): 167.41%
- Activity (IGROV-1): 75.7%
- Activity (SK-OV-3): 91.35%
- Activity (CCRF-CEM): 118.43%
- Activity (M14): 96.55%
- Activity (HCT-116): 100.16%
- Activity (786-0): 104.1%
- Activity (LOX IMVI): 90.49%
- Activity (NCI-H522): 100.77%
- Activity (A549): 96.27%

SMILES: O=C1C(=Cc2cn(Cc3ccccc3)c3ccccc23)C(=O)N(Cc2ccccc2)C(=O)N1Cc1ccccc1
- Activity (OVCAR-4): 57.3%
- Activity (NCI-H460): 36%
- Activity (BT-549): 118.1%
- Activity (EKVX): 97.5%
- Activity (UACC-257): 52.9%
- Activity (SNB-75): 44.9%
- Activity (RXF 393): 57.6%
- Activity (HCC 2998): 97.4%
- Activity (HL-60(TB)): 96.4%
- Activity (OVCAR-5): -7.2%
- Activity (SK-MEL-5): 104.1%
- Activity (DU-145): 110.4%
- Activity (NCI-H23): 87.7%
- Activity (SF-539): 83.5%
- Activity (CAKI-1): 94.6%
- Activity (SF-295): 34.3%
- Activity (K562): 81.4%
- Activity (MOLT-4): 95.2%
- Activity (MDA-MB-468): -71.7%
- Activity (MDA-MB-435): 108.2%
- Activity (OVCAR-3): 97.7%
- Activity [1]: 93.2%
- Activity (HOP-92): 90.9%
- Activity (Malme-3M): 104.8%
- Activity [2]: 90.7%
- Activity (A498): -95.7%
- Activity (NCI-H226): -49.4%
- Activity (SR): 87.2%
- Activity (MCF7): 80.2%
- Activity (KM12): 100.7%
- Activity (SK-MEL-28): 109.5%
- Activity (PC-3): 90.3%
- Activity (T47D): 51.6%
- Activity (SK-MEL-2): 83.9%
- Activity (NCI-H322M): 105%
- Activity (SW-620): 100.6%
- Activity (U-251): 75.6%
- Activity (COLO 205): 26.4%
- Activity (UO-31): 73.3%
- Activity (SF-268): 87.5%
- Activity (NCI/ADR-RES): 105.7%
- Activity (MDA-MB-231): 89.3%
- Activity (UACC-62): 53.1%
- Activity (SN12C): 101.3%
- Activity (HT-29): 110.8%
- Activity (ACHN): 86.2%
- Activity (HCT-15): 85.7%
- Activity (HOP-62): 85.4%
- Activity (OVCAR-8): 83.5%
- Activity (SNB-19): 87.1%
- Activity (TK-10): 40.6%
- Activity (IGROV-1): 75.7%
- Activity (SK-OV-3): 47.7%
- Activity (CCRF-CEM): 117.9%
- Activity (M14): 103.5%
- Activity (HCT-116): 76.1%
- Activity (786-0): 93.2%
- Activity (LOX IMVI): 87.1%
- Activity (NCI-H522): 87.6%
- Activity (A549): 80%
